Data as given in PMC3245783 (Nature neuroscience, 2011).

Assays:
[1] = tested on: formalin-induced nocifensive behavior; assay: Formalin-induced pain behavior in mice; assay type: in vivo, mouse; conditions: formalin test, antagonist 1 mg-kg^-1, i.p.
Summary of the method: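 Mice get intraplantar 5% formalin (20 μL). Nocifensive behaviour is scored in phase I (0–5 min) and phase II (5–45 min). Test compound is given i.p. at 0.01–1 mg-kg−1. In the antagonism arm, CB1, CB2 and TRPV-1 antagonists are each given at 1 mg-kg−1 i.p. Six mice per group; mean±SEM; two-way ANOVA with Bonferroni versus vehicle-injected controls.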

[2] = target: T1, FLAT-expressing Hek293 cells (Rattus norvegicus, UniProt P97612, DEL9-76); assay: [3H]-anandamide accumulation in FLAT-expressing Hek293 cells; assay type: cell-based
T1 sequence (P97612 with tags, fused parts or gaps DEL9-76): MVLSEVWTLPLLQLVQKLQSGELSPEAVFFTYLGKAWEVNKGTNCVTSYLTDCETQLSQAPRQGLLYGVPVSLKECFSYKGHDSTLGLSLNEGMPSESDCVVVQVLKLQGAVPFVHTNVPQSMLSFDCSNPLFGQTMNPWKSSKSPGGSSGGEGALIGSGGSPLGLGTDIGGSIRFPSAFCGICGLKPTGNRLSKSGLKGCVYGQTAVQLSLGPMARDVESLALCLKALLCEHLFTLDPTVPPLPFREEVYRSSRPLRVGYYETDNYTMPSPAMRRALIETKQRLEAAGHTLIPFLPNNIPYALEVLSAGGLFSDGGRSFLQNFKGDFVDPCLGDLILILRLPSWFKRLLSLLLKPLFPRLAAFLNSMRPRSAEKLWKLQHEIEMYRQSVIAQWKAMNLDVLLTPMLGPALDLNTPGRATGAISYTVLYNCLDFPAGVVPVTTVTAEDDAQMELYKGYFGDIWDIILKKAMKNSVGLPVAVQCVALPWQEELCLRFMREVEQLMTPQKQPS

| Compound | effect of antagonist on antinociceptive actions of systemic ARN272 [1] | effect on [3H]-anandamide accumulation ([2]; FLAT-expressing Hek293 cells) | further results |
| --- | --- | --- | --- |
| Cc1c(C(=O)NN2CCCCC2)nn(-c2ccc(Cl)cc2Cl)c1-c1ccc(I)cc1 [AM251] | suppressed |  |  |
| CCCCCC=CCC=CCC=CCC=CCCCC(=O)Nc1ccc(O)cc1 [AM404, N-(4-hydroxyphenyl)-eicosa-5,8,11,14-tetraenamide] |  |  | IC50 [2]: 4 µM |
| COc1ccc(C(=O)c2c(C)n(CCN3CCOCC3)c3cc(I)ccc23)cc1 [AM630] | ineffective |  |  |
| CC(C)(C)c1ccc(/C=C/C(=O)Nc2ccc3c(c2)OCCO3)cc1 [AMG9810] | ineffective |  |  |
| CCCCCCCC/C=C\CCCCCCCC(=O)N[C@H](CO)Cc1ccc(O)cc1 [OMDM-1] |  | prevented |  |
| CCCCC/C=C\C/C=C\C/C=C\C/C=C\CCCC(=O)NCc1ccoc1 [UCM707] |  | prevented |  |
| CCCCC/C=C\C/C=C\C/C=C\C/C=C\CCCC(=O)Nc1ccc(O)cc1C [VDM11] |  | prevented |  |
| CCCCC/C=C\C/C=C\C/C=C\C/C=C\CCCC(=O)NCCO [anandamide, N-arachidonoylethanolamine] |  |  | effect on [3H]-anandamide accumulation ([2]; non-radioactive anandamide 100 μM): prevented |
